ChEMBL document CHEMBL4138186, “Synthesis and bio-evaluation of indole-chalcone based benzopyrans as promising antiligase and antiproliferative agents” (Eur J Med Chem, 2018)
One block for each compound: values may come before it. The source made the active and inactive calls. The calls are words filed in the database; no cut-off is given here.

How the values were obtained:
[1] = target: DNA ligase 1 (Homo sapiens) (UniProt P18858); assay: Inhibition of human Lig1 at 10 uM using double strand nicked DNA as substrate after 30 mins in presence of ATP by acrylamide-based fluorescence-assay
Summary of the method: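 Cy3-labelled nicked duplex (52-mer annealed to 25- and 27-mers; 1 pmol) with purified hLigI (0.2 pmol) in 50 mM Tris-Cl pH 7.5, 10 mM MgCl2, 0.25 mg/mL BSA, 100 mM NaCl, 500 µM ATP. Compound at 10 μM; 30 min at 37 °C. Stopped with formamide/EDTA; ligated and unligated strands separated on 7 M urea/12% denaturing gel. Triplicate.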

[2] = tested on: HepG2; assay: Antiproliferative activity against human HepG2 cells at 10 uM after 48 hrs by MTT assay; format: functional, cell-based
Summary of the method: (§1)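 Cells seeded and allowed to adhere overnight, then given compound from 10 mM DMSO stock; DMSO alone as vehicle control. Grown 48 h, MTT (5 mg/ml) added for 3 h, formazan dissolved in DMSO, absorbance read at 590 nm. % inhibition = (A control − A treated)/A control × 100; three independent biological replicates. Single-point screen at 10 μM; IC50 from three independent experiments.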

[3] = tested on: DLD-1; assay: Antiproliferative activity against human DLD1 cells at 10 uM after 48 hrs by MTT assay; format: functional, cell-based; summary of the method: as §1
[4] = tested on: 4T1 (Mus musculus); assay: Antiproliferative activity against mouse 4T1 cells at 10 uM after 48 hrs by MTT assay
[5] = tested on: HeLa; assay: Antiproliferative activity against human HeLa cells at 10 uM after 48 hrs by MTT assay; format: functional, cell-based; summary of the method: as §1
[6] = tested on: MDA-MB-231; assay: Antiproliferative activity against human MDA-MB-231 cells at 10 uM after 48 hrs by MTT assay; format: functional, cell-based; summary of the method: as §1
[7] = tested on: DLD-1; assay: Induction of apoptosis in human DLD1 cells after 48 hrs by Annexin V-FITC/propidium iodide staining-based flow cytometric method; format: functional, cell-based
Summary of the method: (§2)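 DLD-1 cells exposed to 2.5, 5 and 10 μM for 48 h, harvested, washed in cold PBS and stained with Annexin V-FITC and PI in binding buffer at room temperature in the dark. Analysed by flow cytometry; early and late apoptotic fractions averaged from three independent experiments.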

[8] = target: DNA ligase 1 (Homo sapiens) (UniProt P18858); assay: Competitive inhibition of human Lig1 using non-ligatable double stranded nicked DNA as substrate after 2 hrs in presence of ATP by EMSA
Summary of the method: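 Purified hLigI (10 pmol) with compound (31.25–500 μM) and 2 pmol 5'-FAM-labelled non-ligatable nicked duplex (dideoxy 3' end). Buffer: 50 mM Tris-Cl pH 7.5, 10 mM MgCl2, 0.25 mg/ml BSA, 100 mM NaCl, plus ATP. Incubated 2 h on ice, then 6.5% native PAGE. Three independent experiments.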

[9] = tested on: HeLa; assay: Antiproliferative activity against human HeLa cells after 48 hrs by MTT assay; format: functional, cell-based; summary of the method: as §1
[10] = tested on: HEK293; assay: Cytotoxicity against HEK293 cells after 48 hrs by MTT assay; format: cell-based; conditions: Homo sapiens, HEK293, 48 h
[11] = tested on: DLD-1; assay: Anti-migratory activity in human DLD1 cells at 2.5 to 5 uM after 12 to 48 hrs by wound healing assay; format: functional, cell-based
Summary of the method: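 DLD-1 monolayer at 70-80% confluence scratched with a pipette tip, then exposed to 2.5 and 5 μM for 12, 24 and 48 h (methods state 12, 24, 36 h). Wound imaged by phase-contrast microscopy; % open area quantified at each time point. Mean of three independent experiments.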

[12] = tested on: DLD-1; assay: Induction of apoptosis in human DLD1 cells assessed as early apoptotic cells at 5 uM after 48 hrs by Annexin V-FITC/propidium iodide staining-based flow cytometric method relative to control; format: functional; summary of the method: as §2
[13] = Antiproliferative activity against mouse 4T1 cells after 48 hrs by MTT assay
[14] = tested on: DLD-1; assay: Induction of apoptosis in 3D-spheroids of human DLD1 cells assessed as increase in cell death after 72 hrs by FDA/propidium iodide dye based phase contrast microscopy; format: functional
Summary of the method: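 DLD-1 spheroids formed by hanging drop (5×10^3 cells/10 μL RPMI, 3 days, 37 °C, 5% CO2), moved to 0.7% agarose-coated wells and grown 7 days. Treated 72 h at 25, 12.5 and 6.25. Stained with FDA 2 μg/ml and PI 20 μg/ml for 20 min in the dark; imaged by fluorescence microscopy.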

[15] = target: LIG4/XRCC4 (Homo sapiens) (UniProt P49917+Q13426); assay: Inhibition of human DNA Lig4/[…] at 10 uM using double strand nicked DNA as substrate after 30 mins in presence of ATP by acrylamide-based fluorescence-assay; format: protein-complex assay
[16] = target: T1, DNA ligase (Enterobacteria phage T4) (UniProt P00970); assay: Inhibition of T4 DNA ligase at 10 uM using double strand nicked DNA as substrate at 3.125 to 50 uM after 30 mins in presence of ATP by acrylamide-based fluorescence-assay; conditions: Tequatrovirus T4
T1 sequence (whole entry): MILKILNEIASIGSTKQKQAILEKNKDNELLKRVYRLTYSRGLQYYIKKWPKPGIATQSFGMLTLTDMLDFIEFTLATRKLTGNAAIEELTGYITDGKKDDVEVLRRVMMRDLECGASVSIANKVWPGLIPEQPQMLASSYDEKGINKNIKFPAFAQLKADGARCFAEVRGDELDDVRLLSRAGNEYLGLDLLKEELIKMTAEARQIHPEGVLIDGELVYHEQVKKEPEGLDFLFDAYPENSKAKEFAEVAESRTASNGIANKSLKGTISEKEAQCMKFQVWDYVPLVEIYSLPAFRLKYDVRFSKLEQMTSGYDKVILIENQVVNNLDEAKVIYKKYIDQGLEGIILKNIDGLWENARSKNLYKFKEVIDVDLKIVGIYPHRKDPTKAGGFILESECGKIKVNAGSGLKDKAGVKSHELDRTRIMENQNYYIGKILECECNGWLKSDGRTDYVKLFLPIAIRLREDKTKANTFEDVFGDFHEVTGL

[17] = tested on: DLD-1; assay: Induction of apoptosis in human DLD1 cells assessed as late apoptotic cells at 10 uM after 48 hrs by Annexin V-FITC/propidium iodide staining-based flow cytometric method relative to control; format: functional; summary of the method: as §2
[18] = tested on: HepG2; assay: Antiproliferative activity against human HepG2 cells after 48 hrs by MTT assay; format: functional, cell-based; conditions: HepG2, 48 h; summary of the method: as §1
[19] = tested on: DNA; assay: Binding affinity to Escherichia coli pUC18 DNA assessed as protection against DNase1-mediated cleavage at 250 to 700 uM preincubated for 30 mins followed by DNase1 addition measured after 5 mins by 1% agarose gel based UV-transilluminator analysis; format: nucleic-acid assay
Summary of the method: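 Linearized pUC18 plasmid DNA (100 ng) incubated with compound (250, 500, 700 μM) or controls (doxorubicin 100 μM; DAPI, methyl green, ampicillin 500 μM) for 30 min at 37 °C in ligation-like buffer. DNase I 0.0025 U added for 5 min at 37 °C, stopped with urea/EDTA buffer, resolved on 1% agarose and imaged under UV.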

[20] = tested on: DLD-1; assay: Induction of apoptosis in human DLD1 cells assessed as late apoptotic cells at 5 uM after 48 hrs by Annexin V-FITC/propidium iodide staining-based flow cytometric method relative to control; format: functional; summary of the method: as §2
[21] = tested on: DLD-1; assay: Induction of apoptosis in human DLD1 cells assessed as early apoptotic cells at 10 uM after 48 hrs by Annexin V-FITC/propidium iodide staining-based flow cytometric method relative to control; format: functional; summary of the method: as §2
[22] = tested on: MDA-MB-231; assay: Antiproliferative activity against human MDA-MB-231 cells after 48 hrs by MTT assay; format: functional, cell-based; conditions: MDA-MB-231, 48 h; summary of the method: as §1
[23] = target: T2, DNA ligase 3 (Homo sapiens) (UniProt P49916); assay: Inhibition of human Lig3beta at 10 uM using double strand nicked DNA as substrate at 3.125 to 50 uM after 30 mins in presence of ATP by acrylamide-based fluorescence-assay
T2 sequence (whole entry): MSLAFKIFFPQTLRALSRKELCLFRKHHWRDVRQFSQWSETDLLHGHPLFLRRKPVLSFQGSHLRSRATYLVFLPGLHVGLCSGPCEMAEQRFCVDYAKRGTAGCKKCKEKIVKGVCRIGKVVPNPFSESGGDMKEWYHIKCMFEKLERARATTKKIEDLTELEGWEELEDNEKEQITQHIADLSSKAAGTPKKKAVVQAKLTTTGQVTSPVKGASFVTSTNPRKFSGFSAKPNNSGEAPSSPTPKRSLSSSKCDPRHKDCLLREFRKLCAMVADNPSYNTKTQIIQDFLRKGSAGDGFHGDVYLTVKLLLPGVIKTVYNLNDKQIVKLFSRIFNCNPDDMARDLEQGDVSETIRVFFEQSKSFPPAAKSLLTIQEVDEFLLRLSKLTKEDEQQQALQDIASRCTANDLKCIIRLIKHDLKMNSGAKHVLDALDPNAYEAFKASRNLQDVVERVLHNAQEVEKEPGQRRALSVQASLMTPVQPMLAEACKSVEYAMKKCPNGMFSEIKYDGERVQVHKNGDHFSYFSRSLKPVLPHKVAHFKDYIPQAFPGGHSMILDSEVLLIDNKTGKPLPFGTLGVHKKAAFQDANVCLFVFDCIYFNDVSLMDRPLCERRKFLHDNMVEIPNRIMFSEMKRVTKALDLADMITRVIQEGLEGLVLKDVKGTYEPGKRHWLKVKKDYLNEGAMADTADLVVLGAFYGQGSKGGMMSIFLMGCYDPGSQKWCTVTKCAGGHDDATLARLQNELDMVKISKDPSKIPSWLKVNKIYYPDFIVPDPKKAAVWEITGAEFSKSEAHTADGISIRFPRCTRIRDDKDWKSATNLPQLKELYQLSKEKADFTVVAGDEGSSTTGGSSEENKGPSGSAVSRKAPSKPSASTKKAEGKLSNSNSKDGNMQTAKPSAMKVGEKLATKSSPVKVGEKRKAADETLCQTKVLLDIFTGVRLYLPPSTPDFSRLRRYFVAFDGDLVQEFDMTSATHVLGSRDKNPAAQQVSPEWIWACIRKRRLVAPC

[24] = tested on: DLD-1; assay: Inhibition of colony formation of human DLD1 cells by crystal violet staining based assay; format: functional, cell-based
Summary of the method: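 400 DLD-1 cells per well grown overnight in RPMI/10% FBS, then exposed to 1.25, 2.5 and 5 μM for 24 or 48 h. Medium replaced and colonies grown a further 10 days, medium changed every third day. Fixed and stained with 0.5% crystal violet/6% glutaraldehyde for 30 min at room temperature, then imaged.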

[25] = tested on: DLD-1; assay: Antiproliferative activity against human DLD1 cells after 48 hrs by MTT assay; format: functional, cell-based; conditions: DLD-1, 48 h; summary of the method: as §1

DNA ligase 1 (Homo sapiens), sequence (P18858 whole entry): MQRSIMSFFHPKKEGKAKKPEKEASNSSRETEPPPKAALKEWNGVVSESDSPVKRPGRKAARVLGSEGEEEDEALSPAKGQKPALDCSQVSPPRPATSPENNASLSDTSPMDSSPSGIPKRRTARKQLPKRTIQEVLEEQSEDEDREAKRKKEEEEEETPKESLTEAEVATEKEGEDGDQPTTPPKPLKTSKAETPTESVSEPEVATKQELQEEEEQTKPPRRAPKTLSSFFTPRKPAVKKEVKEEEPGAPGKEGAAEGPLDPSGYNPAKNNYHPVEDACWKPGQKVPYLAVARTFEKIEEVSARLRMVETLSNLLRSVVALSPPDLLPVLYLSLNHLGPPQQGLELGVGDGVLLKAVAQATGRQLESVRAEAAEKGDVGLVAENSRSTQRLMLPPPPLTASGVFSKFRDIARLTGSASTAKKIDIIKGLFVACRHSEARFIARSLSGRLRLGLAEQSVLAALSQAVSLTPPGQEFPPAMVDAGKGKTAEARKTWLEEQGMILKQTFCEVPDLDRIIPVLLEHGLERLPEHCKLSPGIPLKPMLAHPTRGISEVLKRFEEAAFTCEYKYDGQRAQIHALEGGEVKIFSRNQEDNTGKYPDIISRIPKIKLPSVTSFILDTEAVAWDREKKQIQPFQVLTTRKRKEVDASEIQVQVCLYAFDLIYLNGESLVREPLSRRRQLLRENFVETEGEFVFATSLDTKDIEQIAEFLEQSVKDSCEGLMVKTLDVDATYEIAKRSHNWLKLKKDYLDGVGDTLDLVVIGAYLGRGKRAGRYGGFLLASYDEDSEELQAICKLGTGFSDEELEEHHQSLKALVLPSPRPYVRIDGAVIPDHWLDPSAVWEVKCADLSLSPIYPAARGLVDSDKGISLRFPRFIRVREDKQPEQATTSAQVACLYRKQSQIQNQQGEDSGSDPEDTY

Structure (SMILES): COc1ccc2[nH]c(C)c(C3C(C#N)=C(N)Oc4c3cc(/C=C/C(=O)c3ccc(C)cc3)cc4C(C)(C)C)c2c1 (stereo unspecified)
inhibition [1]: > 45%

Structure (SMILES): Cc1[nH]c2ccccc2c1C1C(C#N)=C(N)Oc2c1cc(/C=C/C(=O)c1ccc(Cl)cc1)cc2C(C)(C)C (stereo unspecified)
inhibition [1]: > 50%

Structure (SMILES): Cc1[nH]c2ccccc2c1C1C(C#N)=C(N)Oc2c(C(C)C)cc(/C=C/C(=O)c3cccs3)cc21 (stereo unspecified)
Activity [2]: Active
Activity [3]: Active
Activity [4]: Active
Activity [5]: Active
inhibition [1]: < 20%
Activity [6]: Active

Structure (SMILES): Cc1ccc(C(=O)/C=C/c2cc3c(c(C(C)(C)C)c2)OC(N)=C(C#N)C3c2c(C)[nH]c3ccc(Cl)cc23)cc1 (stereo unspecified)
inhibition [1]: > 50%

Continued, in another order:

inhibition [1]: < 20%
Structure (SMILES): Cc1ccc(C(=O)/C=C/c2cc3c(c(C(C)(C)C)c2)OC(N)=C(C#N)C3c2c(C)[nH]c3ccccc23)cc1 (stereo unspecified)

inhibition [1]: < 20%
Structure (SMILES): COc1cc(C(=O)/C=C/c2cc3c(c(C(C)(C)C)c2)OC(N)=C(C#N)C3c2c(C)[nH]c3ccccc23)cc(OC)c1OC (stereo unspecified)

inhibition [8]: Dose-dependent effect
IC50 [9]: 6.4 µM
IC50 [13]: 5.76 µM
inhibition [15]: Dose-dependent effect
inhibition [16]: inactive
IC50 [18]: 6.46 µM
Activity [19]: inactive
inhibition [1]: 69.4%
IC50 [22]: 6.09 µM
inhibition [23]: inactive
IC50 [25]: 4.66 µM
Structure (SMILES): Cc1[nH]c2ccccc2c1C1C(C#N)=C(N)Oc2c1cc(/C=C/C(=O)c1cccs1)cc2C(C)(C)C (stereo unspecified)
Activity [7]: Dose-dependent effect
Activity [2]: Active
IC50 [10]: 12.4 µM
Activity [11]: Active
Activity [12]: 17.38%
Activity [14]: Active
Activity [3]: Active
Activity [17]: 50.96%
Activity [4]: Active
Activity [5]: Active
Activity [20]: 14.85%
Activity [21]: 26.53%
Activity [6]: Active
inhibition [24]: Dose-dependent effect
